Active and inactive are the calls of the source. No cut-off for these calls is given here.
What was measured:
[1] = target: T1, Histone acetyltransferase KAT2B (Homo sapiens, UniProt Q92831); assay: Inhibition of histone acetylase activity of human recombinant PCAF expressed in Escherichia coli at 50 uM using biotinylated oligopeptide sequences from histone H4 (2-24) substrate by In-vitro time-resolved fluorescence immunosorbent acetyltransferase assay
Summary of the method: (§1)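 E. coli-expressed His-tagged human PCAF, Ni-NTA purified. Preincubated 10 min at 30 °C with inhibitor (DMSO solution) in HEPES 100 mM pH 7.5 with 0.1% BSA and 0.8% Triton X-100. Substrate was 20 pmol/well biotinylated H4 2–24 on streptavidin wells; 100 µM acetyl-CoA final; incubation steps 1 h at 30 °C. Acetylation read with anti-acetyl-lysine primary antibody and Eu-labelled anti-rabbit secondary, by time-resolved fluorescence at 340/615 nm; IC50 from RFU versus log concentration.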
Target sequence in this assay (Q92831 whole entry, looked up): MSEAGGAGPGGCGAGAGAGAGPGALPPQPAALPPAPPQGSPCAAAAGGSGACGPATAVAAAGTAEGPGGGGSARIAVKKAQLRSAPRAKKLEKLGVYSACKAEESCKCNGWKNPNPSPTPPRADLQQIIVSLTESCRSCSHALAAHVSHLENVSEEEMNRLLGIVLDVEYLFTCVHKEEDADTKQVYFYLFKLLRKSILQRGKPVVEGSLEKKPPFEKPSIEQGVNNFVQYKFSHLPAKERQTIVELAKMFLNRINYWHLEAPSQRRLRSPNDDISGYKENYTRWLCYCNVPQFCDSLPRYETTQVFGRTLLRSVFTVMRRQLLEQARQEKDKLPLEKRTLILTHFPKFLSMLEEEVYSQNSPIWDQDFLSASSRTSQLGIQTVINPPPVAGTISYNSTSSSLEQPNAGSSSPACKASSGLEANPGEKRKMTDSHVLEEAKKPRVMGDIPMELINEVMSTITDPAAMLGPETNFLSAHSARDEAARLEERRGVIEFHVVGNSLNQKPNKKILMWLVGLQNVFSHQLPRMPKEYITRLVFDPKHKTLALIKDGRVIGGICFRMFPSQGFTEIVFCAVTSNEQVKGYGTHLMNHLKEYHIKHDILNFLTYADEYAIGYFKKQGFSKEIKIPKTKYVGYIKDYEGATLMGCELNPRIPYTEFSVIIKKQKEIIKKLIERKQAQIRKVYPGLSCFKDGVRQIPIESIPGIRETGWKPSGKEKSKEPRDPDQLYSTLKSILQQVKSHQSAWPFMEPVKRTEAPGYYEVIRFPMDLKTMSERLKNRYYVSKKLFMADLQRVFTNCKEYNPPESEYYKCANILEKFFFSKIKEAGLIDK

SK-N-SH [2] = assay: Growth inhibition of human SK-N-SH cells at 20 uM by CellTiter-96 Aqueous Non-radioactive cell proliferation assay; format: functional; details: read-out: GI
Summary of the method: (§2)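 SK-N-SH neuroblastoma cells were grown in low-glucose DMEM with 10% FBS, 2 mM L-glutamine and 1% penicillin-streptomycin, and seeded at 5000/well. Compound or DMSO vehicle was added after 24 h, in triplicate.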

[3] = target: T1, Histone acetyltransferase KAT2B; assay: Inhibition of histone acetylase activity of human recombinant PCAF expressed in Escherichia coli using biotinylated oligopeptide sequences from histone H3 (1-21) substrate by In-vitro time-resolved fluorescence immunosorbent acetyltransferase assay
Summary of the method: (§3)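 His-tagged human PCAF from E. coli (IPTG induction at 18 °C overnight), purified on Ni-NTA and stored at pH 6.0. Enzyme was preincubated with inhibitor in DMSO for 10 min at 30 °C in HAT buffer pH 7.5 (0.1% BSA, 0.8% Triton X-100, 100 mM HEPES). Reaction on 20 pmol/well biotinylated H3 1–21 bound to a streptavidin plate, with 100 µM acetyl-CoA final, 1 h at 30 °C. Detection with anti-acetylhistone H3 antibody, then Eu-labelled secondary antibody; time-resolved fluorescence at 340/615 nm. IC50 from RFU plotted against log concentration.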
Target sequence in this assay (Q92831 whole entry): as the sequence (Q92831 whole entry, looked up) above

HCT-116 [4] = assay: Growth inhibition of human HCT116 cells at 20 uM by CellTiter-96 Aqueous Non-radioactive cell proliferation assay; format: functional; details: read-out: GI
Summary of the method: (§4)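 HCT116 cells were grown in high-glucose DMEM with 10% FBS, 2 mM L-glutamine, 1% non-essential amino acids and penicillin-streptomycin, and seeded at 4000/well. After 24 h, compound or DMSO vehicle was added; triplicates per concentration.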

[5] = target: T1, Histone acetyltransferase KAT2B; assay: Inhibition of histone acetylase activity of human recombinant PCAF expressed in Escherichia coli using biotinylated oligopeptide sequences from histone H4 (2-24) substrate by In-vitro time-resolved fluorescence immunosorbent acetyltransferase assay; summary of the method: as §1
Target sequence in this assay (Q92831 whole entry): as the sequence (Q92831 whole entry, looked up) above

HCT-116 [6] = assay: Growth inhibition of human HCT116 cells at 25 uM by CellTiter-96 Aqueous Non-radioactive cell proliferation assay; format: functional; details: read-out: GI; summary of the method: as §4
SK-N-SH [7] = assay: Growth inhibition of human SK-N-SH cells by CellTiter-96 Aqueous Non-radioactive cell proliferation assay; format: functional; summary of the method: as §2
MCF7 = assay: Growth inhibition of human MCF7 cells by CellTiter-96 Aqueous Non-radioactive cell proliferation assay; format: functional
Summary of the method: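 MCF-7 cells were grown in RPMI-1640 with 10% FBS, 2 mM L-glutamine and penicillin-streptomycin, and seeded at 5000/well. Compounds or DMSO were added after 24 h; three replicates per concentration.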

SK-N-SH [8] = assay: Growth inhibition of human SK-N-SH cells at 5 to 25 uM incubated for 6 to 72 hrs by CellTiter-96 Aqueous Non-radioactive cell proliferation assay; format: functional, cell-based
Summary of the method: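 Time course in SK-N-SH cells (5000/well, low-glucose DMEM with 10% FBS). Compound at 5, 10 or 25 µM was added 24 h after seeding, and growth was followed up to 72 h of incubation by CellTiter 96 AQueous absorbance, relative to DMSO control.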

[9] = target: T1, Histone acetyltransferase KAT2B; assay: Inhibition of histone acetylase activity of human recombinant PCAF expressed in Escherichia coli at 50 uM using biotinylated oligopeptide sequences from histone H3 (1-21) substrate by In-vitro time-resolved fluorescence immunosorbent acetyltransferase assay; summary of the method: as §3
Target sequence in this assay (Q92831 whole entry, looked up): as above

SK-N-SH [10] = assay: Growth inhibition of human SK-N-SH cells at 25 uM by CellTiter-96 Aqueous Non-radioactive cell proliferation assay; format: functional; details: read-out: GI; summary of the method: as §2
[11] = target: T1, Histone acetyltransferase KAT2B; assay: Inhibition of histone acetylase activity of human recombinant PCAF expressed in Escherichia coli at 25 uM using biotinylated oligopeptide sequences from histone H3 (1-21) substrate by In-vitro time-resolved fluorescence immunosorbent acetyltransferase assay; summary of the method: as §3
Target sequence in this assay (Q92831 whole entry, looked up): as above

SK-N-SH [12] = assay: Growth inhibition of human SK-N-SH cells at 10 uM by CellTiter-96 Aqueous Non-radioactive cell proliferation assay; format: functional; details: read-out: GI; summary of the method: as §2
[13] = target: T1, Histone acetyltransferase KAT2B; assay: Inhibition of histone acetylase activity of human recombinant PCAF expressed in Escherichia coli using biotinylated oligopeptide sequences from histone H3 (1-21) substrate in presence of 1 mmol/L DTT by In-vitro time-resolved fluorescence immunosorbent acetyltransferase assay
Target sequence in this assay (Q92831 whole entry, looked up): as above

HCT-116 [14] = assay: Growth inhibition of human HCT116 cells at 100 uM by CellTiter-96 Aqueous Non-radioactive cell proliferation assay; format: functional; details: read-out: GI; summary of the method: as §4
SK-N-SH [15] = assay: Growth inhibition of human SK-N-SH cells at 100 uM by CellTiter-96 Aqueous Non-radioactive cell proliferation assay; format: functional; details: read-out: GI; summary of the method: as §2
HCT-116 [16] = assay: Growth inhibition of human HCT116 cells by CellTiter-96 Aqueous Non-radioactive cell proliferation assay; format: functional; summary of the method: as §4
SK-N-SH [17] = assay: Growth inhibition of human SK-N-SH cells at 40 uM by CellTiter-96 Aqueous Non-radioactive cell proliferation assay; format: functional; details: read-out: GI; summary of the method: as §2
HCT-116 [18] = assay: Growth inhibition of human HCT116 cells at 40 uM by CellTiter-96 Aqueous Non-radioactive cell proliferation assay; format: functional; details: read-out: GI; summary of the method: as §4
[19] = target: T1, Histone acetyltransferase KAT2B; assay: Inhibition of histone acetylase activity of human recombinant PCAF expressed in Escherichia coli at 300 uM using biotinylated oligopeptide sequences from histone H3 (1-21) substrate by In-vitro time-resolved fluorescence immunosorbent acetyltransferase assay; summary of the method: as §3
Target sequence in this assay (Q92831 whole entry, looked up): as above

[20] = target: T1, Histone acetyltransferase KAT2B; assay: Inhibition of histone acetylase activity of human recombinant PCAF expressed in Escherichia coli at 200 uM using biotinylated oligopeptide sequences from histone H4 (2-24) substrate by In-vitro time-resolved fluorescence immunosorbent acetyltransferase assay; summary of the method: as §1
Target sequence in this assay (Q92831 whole entry, looked up): as above

[21] = target: T1, Histone acetyltransferase KAT2B; assay: Inhibition of histone acetylase activity of human recombinant PCAF expressed in Escherichia coli at 10 uM using biotinylated oligopeptide sequences from histone H3 (1-21) substrate by In-vitro time-resolved fluorescence immunosorbent acetyltransferase assay; summary of the method: as §3

Structure (SMILES) | IC50 [3] [µM] | GI50 (SK-N-SH [7]) [µM] | inhibition of growth at 25 µM (HCT-116 [6]) [%] | also measured
O=c1c2cccnc2sn1Cc1ccc(C(F)(F)F)cc1 | 130 | 0.48 | 38 | GI50 (MCF7): 30.2 µM; IC50 [5]: 25.5 µM
O=C1c2cccnc2S(=O)(=O)N1Cc1ccc(Cl)c(Cl)c1 |  |  |  | inhibition [9]: 6%
CCCCc1ccc(-n2sc3ncc(-c4ccccc4)cc3c2=O)cc1 |  |  | 33 | inhibition of growth at 25 µM (SK-N-SH [10]): 55%; inhibition [11]: 49%
Oc1nsc2ncccc12 |  |  |  | inhibition [9]: 17%
O=c1c2cccnc2sn1Cc1ccc(Cl)cc1 | 17.5 |  | 97 | inhibition of growth at 10 µM (SK-N-SH [12]): 20%
Cc1cc(C)c2c(=O)n(CC(=O)Nc3ccc(F)cc3C)sc2n1 |  | 25.7 |  | inhibition [9]: 48%; GI50 (HCT-116 [16]): 22.6 µM
O=c1c2ccccc2sn1-c1nc2ccccc2s1 |  |  |  | inhibition [9]: 46%
Cc1ccc(Cn2sc3ncccc3c2=O)cc1 | 27.9 |  | 79 | inhibition of growth at 10 µM (SK-N-SH [12]): 31%
O=c1c2cccnc2[s+]([O-])n1Cc1ccc(Cl)c(Cl)c1 (stereo not given) |  |  |  | inhibition [9]: 11%
O=C(Cn1sc2cc(F)ccc2c1=O)Nc1nc(-c2ccccc2)cs1 |  |  |  | inhibition of growth at 40 µM (SK-N-SH [17]): < 5%; inhibition [9]: 21%; inhibition of growth at 40 µM (HCT-116 [18]): < 5%
O=c1c2cccnc2sn1Cc1ccc(F)cc1 | 86.3 |  |  | 
C=C(C)C(C(=O)OC)n1scc(NCc2ccccc2)c1=O (stereo not given) |  |  |  | inhibition [19]: 48%; inhibition [20]: 20%
O=c1c2cccnc2sn1Cc1ccc(F)c(F)c1 | 101 |  |  | 
O=c1c2cccnc2sn1Cc1ccccc1 | 23 |  |  | 
O=c1c2cc([N+](=O)[O-])cnc2sn1-c1ccc(Oc2ccccc2)cc1 |  |  | < 10 | inhibition of growth at 25 µM (SK-N-SH [10]): < 5%; inhibition [21]: 48%
COc1cccc(Cn2sc3ncccc3c2=O)c1 | 22.2 |  | 42 | inhibition of growth at 10 µM (SK-N-SH [12]): 26%
Cc1cc(C)c2c(=O)n(CC(=O)Nc3ccc(Cl)cc3)sc2n1 |  | 22.1 |  | inhibition [9]: 38%; GI50 (HCT-116 [16]): 35.8 µM
O=C1/C(=C/c2ccc3c(c2)OCO3)C(=S)SN1Cc1ccco1 |  |  |  | inhibition [11]: < 5%

More lines, in order of falling IC50 [3], values ahead:

IC50 [3] [µM] | GI50 (SK-N-SH [7]) [µM] | Structure (SMILES) | inhibition of growth at 25 µM (HCT-116 [6]) [%] | also measured
15.9 | 8.93 | CCCCc1ccc(-n2sc3ncccc3c2=O)cc1 | 21 | 
15.3 |  | Cc1cnc2sn(-c3ccc([N+](=O)[O-])cc3)c(=O)c2c1 |  | IC50 [5]: 2.72 µM
12.9 |  | Cc1cnc2sn(-c3ccc(Oc4ccccc4)cc3)c(=O)c2c1 | 29 | inhibition of growth at 25 µM (SK-N-SH [10]): 32%
11.8 |  | O=c1c2cc([N+](=O)[O-])cnc2sn1-c1ccc([N+](=O)[O-])cc1 |  | IC50 [5]: 15.8 µM
7.85 |  | O=c1c2cccnc2sn1-c1ccccc1 |  | inhibition [1]: 88%
7.66 |  | O=c1c2ccc([N+](=O)[O-])cc2sn1Cc1ccccc1 |  | IC50 [5]: 51.3 µM
6.94 | 9.53 | O=c1c2cccnc2sn1Cc1ccc(Cl)c(Cl)c1 |  | GI50 (HCT-116 [16]): 15.8 µM
6.51 | 12.2 | COc1ccc(-n2sc3ncc(C)cc3c2=O)cc1 | 40 | 
5.9 |  | O=c1c2cccnc2sn1-c1ccc(F)c(F)c1 |  | 
5.71 | 19.2 | COc1ccc(-n2sc3ncccc3c2=O)cc1 | 29 | 
5.03 |  | COc1cccc(-n2sc3ncccc3c2=O)c1 |  | 
4.91 | 53.5 | O=c1c2cc([N+](=O)[O-])cnc2sn1-c1ccc(Br)cc1 |  | GI50 (MCF7): 44.2 µM; IC50 [5]: 0.86 µM
4.8 | 23.2 | O=c1ccsn1-c1ccc(Cl)c([N+](=O)[O-])c1 |  | 
4.63 | 6.2 | Cc1ccc(-n2sc3ncccc3c2=O)cc1 | 20 | inhibition [1]: 75%
4.57 |  | O=c1c2cccnc2sn1-c1ccc(Cl)c(Cl)c1 |  | inhibition [1]: 91%; inhibition of growth at 20 µM (SK-N-SH [2]): 37%; inhibition of growth at 20 µM (HCT-116 [4]): 56%
4.43 |  | O=c1c2cccnc2sn1-c1ccc(Br)cc1 |  | 
4.1 |  | O=c1c2cccnc2sn1-c1ccc([N+](=O)[O-])cc1 |  | IC50 [5]: 2.99 µM
3.69 |  | Cc1ccc(-n2sc3cc(F)ccc3c2=O)cc1 |  | inhibition of growth at 100 µM (HCT-116 [14]): 49%; inhibition of growth at 100 µM (SK-N-SH [15]): 35%
3.53 | 16.1 | O=c1c2cccnc2sn1-c1ccc(Cl)cc1 | 23 | inhibition [1]: 87%
3.42 |  | COc1ccc(-n2sc3ncc([N+](=O)[O-])cc3c2=O)cc1 |  | inhibition [13]: inactive; IC50 [5]: 1.83 µM
2.99 | 21.3 | Cc1cnc2sn(-c3ccc(Br)cc3)c(=O)c2c1 | < 5 | 
1.64 | 10.3 | O=c1c2cccnc2sn1-c1ccc(F)cc1 | 28 | GI50 (MCF7): 37.2 µM; IC50 [5]: 0.72 µM; growth inhibition (GI) (SK-N-SH [8]): Dose-dependent effect
